Experimental data taken from ChEMBL document CHEMBL1649427, “Inactivation of the glycoside hydrolase NagZ attenuates antipseudomonal beta-lactam resistance in Pseudomonas aeruginosa” (Antimicrob Agents Chemother, 2009).
In brackets after ≈: the same amount, converted by molar mass.

Tests used:
Pseudomonas aeruginosa [1] = assay: Antimicrobial activity against Pseudomonas aeruginosa PAO1 after 18 hrs by broth microdilution method; assay type: functional; settings: PAO1, 18 h
In short: (§1)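 CLSI broth microdilution in cation-adjusted Mueller-Hinton medium with serial β-lactam dilutions. Each well holds 200 μl broth inoculated with ~10⁴ cells from starter cultures at OD600 ~0.5. Plates shaken at 37°C for 18 h. The MIC is read as the lowest antibiotic concentration showing no growth. Triplicate determinations.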

[2] = target: Beta-lactamase (Pseudomonas aeruginosa (strain ATCC 15692 / PAO1 / 1C / PRS 101 / LMG12228)) (UniProt P24735); assay: Activity of beta-lactamase AmpC in Pseudomonas aeruginosa nagZ gene-deficient PAO1 assessed as nitrocefin hydrolysis after 3 hrs by spectrophotometric analysis
Beta-lactamase (Pseudomonas aeruginosa (strain ATCC 15692 / PAO1 / 1C / PRS 101 / LMG12228)), sequence (P24735 27-397 limits assumed): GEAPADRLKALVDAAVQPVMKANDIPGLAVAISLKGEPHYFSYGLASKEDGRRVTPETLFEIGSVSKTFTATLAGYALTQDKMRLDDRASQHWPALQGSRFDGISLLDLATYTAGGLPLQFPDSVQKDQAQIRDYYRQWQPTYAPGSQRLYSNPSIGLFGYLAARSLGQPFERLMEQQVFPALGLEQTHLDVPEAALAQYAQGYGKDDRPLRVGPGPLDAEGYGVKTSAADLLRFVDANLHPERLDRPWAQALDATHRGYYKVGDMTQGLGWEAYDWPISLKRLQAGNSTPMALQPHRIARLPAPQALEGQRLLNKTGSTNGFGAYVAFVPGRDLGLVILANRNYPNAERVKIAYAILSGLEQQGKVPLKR
In short: (§2)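 Strains grown in Mueller-Hinton broth at 37°C to OD600 ~0.5, then cultured 3 h at 37°C with 50 μg/ml cefoxitin (induced) or without. Crude sonic lysates assayed in triplicate at 37°C by continuous assay: nitrocefin (initial 100 μM) hydrolysis followed at 485 nm for 5 min. Specific activity expressed as nmol nitrocefin hydrolyzed/min/mg protein.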

[3] = target: Beta-lactamase (Pseudomonas aeruginosa (strain ATCC 15692 / PAO1 / 1C / PRS 101 / LMG12228)) (UniProt P24735); assay: Activity of beta-lactamase AmpC in Pseudomonas aeruginosa PAO1 harboring deltaampD::lox deltaampDh2::lox deltaampDh3::lox deltanagZ::Gm assessed as nitrocefin hydrolysis after 3 hrs by spectrophotometric analysis; in short: as §2
Pseudomonas aeruginosa [4] = assay: Antimicrobial activity against Pseudomonas aeruginosa PAO1 harboring deltaampD::lox deltaampDh2::lox delta ampDh3::lox after 18 hrs by broth microdilution method; assay type: functional; settings: PAO1, 18 h; in short: as §1
Pseudomonas aeruginosa [5] = assay: Antimicrobial activity against nagZ gene-deficient Pseudomonas aeruginosa PAO1 after 18 hrs by broth microdilution method; assay type: functional; settings: PAO1, 18 h; in short: as §1
Pseudomonas aeruginosa [6] = assay: Antimicrobial activity against Pseudomonas aeruginosa PAO1 harboring deltaampD::lox deltaampDh2::lox deltaampDh3::lox after 18 hrs by broth microdilution method; assay type: functional; settings: PAO1, 18 h; in short: as §1
Pseudomonas aeruginosa [7] = assay: Antimicrobial activity against nagZ gene-deficient Pseudomonas aeruginosa PAO1 harboring wild type nagZ gene after 18 hrs by broth microdilution method; assay type: functional; settings: PAO1, 18 h
Pseudomonas aeruginosa [8] = assay: Antimicrobial activity against nagZ gene-deficient Pseudomonas aeruginosa PAO1 harboring plasmid pUCP27 after 18 hrs by broth microdilution method; assay type: functional; settings: PAO1, 18 h
[9] = target: Beta-lactamase (Pseudomonas aeruginosa (strain ATCC 15692 / PAO1 / 1C / PRS 101 / LMG12228)) (UniProt P24735); assay: Activity of beta-lactamase AmpC in Pseudomonas aeruginosa PAO1 assessed as nitrocefin hydrolysis after 3 hrs by spectrophotometric analysis; in short: as §2
[10] = target: Beta-lactamase (Pseudomonas aeruginosa (strain ATCC 15692 / PAO1 / 1C / PRS 101 / LMG12228)) (UniProt P24735); assay: Activity of beta-lactamase AmpC in Pseudomonas aeruginosa PAO1 harboring deltaampD::lox deltaampDh2::lox deltaampDh3::lox assessed as nitrocefin hydrolysis after 3 hrs by spectrophotometric analysis; in short: as §2
Pseudomonas aeruginosa [11] = assay: Antimicrobial activity against Pseudomonas aeruginosa PAO1 harboring deltaampD::lox deltaampDh2::lox delta ampDh3::lox after 18 hrs by Etest; assay type: functional; settings: PAO1, 18 h
In short: (§3)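 Etest strips on Mueller-Hinton agar plates, run per the manufacturer's recommendations; MICs determined in triplicate.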

Pseudomonas aeruginosa [12] = assay: Antimicrobial activity against Pseudomonas aeruginosa PAO1 harboring deltaampD::lox deltaampDh2::lox deltaampDh3::lox deltanagZ::Gm after 18 hrs by Etest; assay type: functional; settings: PAO1, 18 h; in short: as §3
Pseudomonas aeruginosa [13] = assay: Antimicrobial activity against Pseudomonas aeruginosa PAO1 harboring deltaampD::lox deltaampDh2::lox delta ampDh3::lox after 18 hrs by Etest in presence of beta-lactamase inhibitor Tazobactam; assay type: functional; settings: PAO1, 18 h
Pseudomonas aeruginosa [14] = assay: Antimicrobial activity against nagZ gene-deficient Pseudomonas aeruginosa PAO1 after 18 hrs by Etest in presence of beta-lactamase inhibitor Tazobactam; assay type: functional; settings: PAO1, 18 h
In short: (§4)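 Strains are P. aeruginosa PAO1 and its insertional nagZ-inactivated derivative. MICs were read from Etest strips on Mueller-Hinton agar, following the manufacturer's recommendations. Each determination was done in triplicate.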

Pseudomonas aeruginosa [15] = assay: Antimicrobial activity against Pseudomonas aeruginosa PAO1 after 18 hrs by Etest in presence of beta-lactamase inhibitor Tazobactam; assay type: functional; settings: PAO1, 18 h; in short: as §4
Pseudomonas aeruginosa [16] = assay: Antimicrobial activity against Pseudomonas aeruginosa PAO1 after 18 hrs by Etest; assay type: functional; settings: PAO1, 18 h; in short: as §4
Pseudomonas aeruginosa [17] = assay: Antimicrobial activity against Pseudomonas aeruginosa PAO1 harboring deltaampD::lox deltaampDh2::lox deltaampDh3::lox deltanagZ::Gm after 18 hrs by Etest in presence of beta-lactamase inhibitor Tazobactam; assay type: functional; settings: PAO1, 18 h
Pseudomonas aeruginosa [18] = assay: Ratio of MIC for Pseudomonas aeruginosa PAO1 harboring deltaampD::lox deltaampDh2::lox deltaampDh3::lox deltanagZ::Gm in presence of beta-lactamase inhibitor Tazobactam to MIC for nagZ gene-deficient Pseudomonas aeruginosa PAO1 in presence of beta-lactamase inhibitor Tazobactam; assay type: functional
Pseudomonas aeruginosa [19] = assay: Antimicrobial activity against nagZ gene-deficient Pseudomonas aeruginosa PAO1 after 18 hrs by Etest; assay type: functional; settings: PAO1, 18 h; in short: as §4

SMILES	MIC (Pseudomonas aeruginosa [1])	Activity [2]	Activity [3]	MIC (Pseudomonas aeruginosa [4])	MIC (Pseudomonas aeruginosa [5])	MIC (Pseudomonas aeruginosa [6])	MIC (Pseudomonas aeruginosa [7])	MIC (Pseudomonas aeruginosa [8])	Activity [9]	Activity [10]	MIC (Pseudomonas aeruginosa [11])	MIC (Pseudomonas aeruginosa [12])	MIC (Pseudomonas aeruginosa [13])	MIC (Pseudomonas aeruginosa [14])	MIC (Pseudomonas aeruginosa [15])	MIC (Pseudomonas aeruginosa [16])	MIC (Pseudomonas aeruginosa [17])	Ratio (Pseudomonas aeruginosa [18])	MIC (Pseudomonas aeruginosa [19])
CO[C@@]1(NC(=O)Cc2cccs2)C(=O)N2C(C(=O)O)=C(COC(N)=O)CS[C@@H]21 [CEFOXITIN]	1600 µg/mL (≈ 3740 µM)	95 nmol	1020 nmol	3200 µg/mL (≈ 7490 µM)	800 µg/mL (≈ 1870 µM)	3200 µg/mL (≈ 7490 µM)	1200 µg/mL (≈ 2810 µM)	600 µg/mL (≈ 1400 µM)	230 nmol	3940 nmol									
CCN1CCN(C(=O)N[C@@H](C(=O)N[C@@H]2C(=O)N3[C@@H]2SC(C)(C)[C@@H]3C(=O)O)c2ccccc2)C(=O)C1=O [PIPERACILLIN]											> 256 µg/mL	24 µg/mL (≈ 46.4 µM)	≥ 256 µg/mL	1.5 µg/mL	1 µg/mL	1 µg/mL (≈ 1.93 µM)	16 µg/mL	10	1 µg/mL (≈ 1.93 µM)
